≈ marks a conversion by molar mass, not a printed value. Calls of active or inactive are those of the source. No cut-off for these calls is given here.
Columns and labels:
K562 [1] = experiment: Cell cycle arrest in human K562 cells assessed as accumulation at sub-G0 phase at 10^-5 mol/dm'3 after 24 hrs by propidium iodide staining-based flow cytometric method; type: functional
[2] = Growth inhibition of MDCK1 cells after 72 hrs by MTT assay; design: species or system Canis lupus familiaris; conditions: dog
Procedure, shortened: (§1)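 Adherent cells (2x10^4 cells/cm3) attached overnight, then were exposed to compound for 72 h. Medium was replaced with 5 mg/cm3 MTT, formazan was dissolved in DMSO and absorbance read at 595 nm. Percent growth was taken relative to untreated control minus background. GI50 came from a variable-slope log-inhibitor fit, as mean ± SD of three independent experiments in triplicate.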

Calf thymus DNA [3] = experiment: Disruption of calf thymus DNA helix at 0.1, 0.3, 0.5, 0.7 compound to ds-polynucleotide ratio by CD-spectrophotometric method; type: nucleic-acid assay; conditions: Bos taurus
Procedure, shortened: (§2)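 Induced CD spectra were recorded in 1 cm quartz cuvettes in Na cacodylate buffer (I = 0.05 mol dm-3, pH 7.0) with ct-DNA or polyA-polyU. Compound was added at r = [compound]/[polynucleotide] = 0.1, 0.3, 0.5 and 0.7. The CD signal was followed as a function of r.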

Calf thymus DNA [4] = experiment: Binding affinity to calf thymus DNA assessed as change in melting temperature at 0.3 compound to ds-polynucleotide ratio by spectrophotometric method; type: nucleic-acid assay; conditions: Bos taurus
Procedure, shortened: (§3)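 Thermal melting of ct-DNA (sonicated, filtered) or polyA-polyU in Na cacodylate buffer, I = 0.05 mol dm-3, pH 7.0, at given r = [compound]/[polynucleotide]; polynucleotide as phosphate concentration. Tm from maximum of first derivative, checked by tangent method. ΔTm = Tm(complex) − Tm(free nucleic acid), average of at least two measurements, error ±0.5 °C.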

K562 [5] = experiment: Cell cycle arrest in human K562 cells assessed as decrease in cell levels at G2-M phase at 10^-5 mol/dm'3 after 24 hrs by propidium iodide staining-based flow cytometric method; type: functional
[6] = Binding affinity to polyA-polyU (unknown origin) assessed as hypochromic effect by UV-vis spectrophotometric method
Procedure, shortened: (§4)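 UV-Vis titration at room temperature in Na cacodylate buffer (I = 0.05 mol dm-3, pH 7.0). Portions of ct-DNA or polyA-polyU were added to a fixed compound concentration until saturation, with dilution correction. Polynucleotide was measured as phosphate. Ks and n were obtained by Scatchard analysis, together with the hypochromic change at the absorption maximum.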

K562 [7] = experiment: Growth inhibition of human K562 cells after 72 hrs by MTT assay; type: functional; conditions: K562, 72 h
Procedure, shortened: (§5)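 Leukemia cells (1x10^5 cells/cm3) were exposed to compound for 72 h, then MTT (5 mg/cm3) was added for 4 h. Formazan was dissolved with 10% SDS in 0.01 mol dm-3 HCl and absorbance read at 595 nm. Percent growth was taken versus untreated control minus background. GI50 came from a variable-slope fit, as mean ± SD of three independent experiments in triplicate.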

Calf thymus DNA [8] = experiment: Binding affinity to calf thymus DNA by UV-vis spectrophotometric method; type: nucleic-acid assay; conditions: Bos taurus; procedure, shortened: as §4
Calf thymus DNA [9] = experiment: Binding affinity to calf thymus DNA assessed as hypochromic effect by UV-vis spectrophotometric method; type: nucleic-acid assay; conditions: Bos taurus; procedure, shortened: as §4
HeLa = experiment: Growth inhibition of human HeLa cells after 72 hrs by MTT assay; type: functional; procedure, shortened: as §1
Calf thymus DNA [10] = experiment: Binding affinity to calf thymus DNA assessed as change in melting temperature at 0.1 compound to ds-polynucleotide ratio by spectrophotometric method; type: nucleic-acid assay; conditions: Bos taurus; procedure, shortened: as §3
[11] = Binding affinity to polyA-polyU (unknown origin) major groove at 0.1, 0.3, 0.5, 0.7 compound to ds-polynucleotide ratio by CD-spectrophotometric method; procedure, shortened: as §2
Caco-2 = experiment: Growth inhibition of human Caco2 cells after 72 hrs by MTT assay; type: functional; conditions: Caco-2, 72 h; procedure, shortened: as §1
[12] = Binding affinity to polyA-polyU (unknown origin) by UV-vis spectrophotometric method; procedure, shortened: as §4
[13] = Binding affinity to polyA-polyU (unknown origin) assessed as change in melting temperature at 0.1 compound to ds-polynucleotide ratio by spectrophotometric method; procedure, shortened: as §3
[14] = Binding affinity to polyA-polyU (unknown origin) assessed as change in melting temperature at 0.3 compound to ds-polynucleotide ratio by spectrophotometric method; procedure, shortened: as §3
Calf thymus DNA [15] = experiment: Binding affinity to calf thymus DNA minor groove at 0.1, 0.3, 0.5, 0.7 compound to ds-polynucleotide ratio by CD-spectrophotometric method; type: nucleic-acid assay; conditions: Bos taurus; procedure, shortened: as §2
[16] = Solubility of the compound in water; type: physicochemical
K562 [17] = experiment: Cell cycle arrest in human K562 cells assessed as decrease in cell levels at S phase at 10^-5 mol/dm'3 after 24 hrs by propidium iodide staining-based flow cytometric method; type: functional
Calf thymus DNA [18] = experiment: Binding affinity to calf thymus DNA assessed as change in melting temperature at 0.5 compound to ds-polynucleotide ratio by spectrophotometric method; type: nucleic-acid assay; conditions: Bos taurus; procedure, shortened: as §3
[19] = Chemical stability in aqueous solution after several weeks; type: physicochemical; conditions: buffer
Procedure, shortened: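 Aqueous compound solutions were monitored for several weeks by UV-Vis absorbance at 220-900 nm. Linearity with concentration was checked up to 3.5 × 10^-5 mol dm-3, and spectra were recorded at 25–90 °C with reproducibility checked on cooling to 25 °C.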

Raji = experiment: Growth inhibition of human Raji cells after 72 hrs by MTT assay; type: functional; procedure, shortened: as §5
[20] = Binding affinity to polyA-polyU (unknown origin) assessed as change in melting temperature at 0.5 compound to ds-polynucleotide ratio by spectrophotometric method; procedure, shortened: as §3
K562 [21] = experiment: Cell cycle arrest in human K562 cells assessed as accumulation at G0-G1 phase at 10^-5 mol/dm'3 after 24 hrs by propidium iodide staining-based flow cytometric method; type: functional
[22] = Solubility of the compound in DMSO; type: physicochemical
[23] = Induction of polyA-polyU (unknown origin) intercalation at 0.1, 0.3, 0.5, 0.7 compound to ds-polynucleotide ratio by CD-spectrophotometric method; procedure, shortened: as §2

SMILES | Activity (Calf thymus DNA [3]) | ΔTm (Calf thymus DNA [4]) | Activity [6] | GI50 (K562 [7]) | Activity (Calf thymus DNA [9]) | GI50 (HeLa) | ΔTm (Calf thymus DNA [10]) | GI50 (Caco-2) | log Ks [12] | ΔTm [13] | ΔTm [14] | Activity (Calf thymus DNA [15]) | solubility [16] | ΔTm (Calf thymus DNA [18]) | Stability [19] | GI50 (Raji) | ΔTm [20] | GI50 at 72 h [2] | Activity (K562 [5]) | Activity (K562 [17]) | other results
N#Cc1ccc(Oc2ccnc3cc(Cl)ccc23)cc1 | – | – | – | 86.7 µM | – | > 100 µM | – | > 100 µM | – | – | – | – | – | – | Stable | 91.4 µM | – | 88.5 µM | – | – | solubility [22]: 1000 µM (≈ 281 µg/mL)
CC(C)CNC(=N)c1ccc2nc(-c3ccc(Oc4ccnc5cc(Cl)ccc45)cc3)[nH]c2c1.Cl.Cl.Cl | – | 1.41 °C | 17.9% | 59.7 µM | 60.2% | 57 µM | 1.07 °C | 43.2 µM | 6.05 | 1.64 °C | 0.78 °C | Active | 1000 µM | 2.08 °C | Stable | 46.7 µM | 0.25 °C | 53.5 µM | – | – | log Ks (Calf thymus DNA [8]): 5.88; Activity [23]: Active
Cl.Cl.Cl.N=C(NC1CCCC1)c1ccc(Oc2ccnc3cc(Cl)ccc23)cc1 | – | 1.43 °C | – | 18.8 µM | – | 48.6 µM | 1.35 °C | 13.5 µM | – | 0.64 °C | 0.65 °C | – | 1000 µM | 1.51 °C | Stable | 19.7 µM | 0.28 °C | 35 µM | Active | Active | Activity (K562 [21]): Active
CC(C)NC(=N)c1ccc2nc(-c3ccc(Oc4ccnc5cc(Cl)ccc45)cc3)[nH]c2c1.Cl.Cl.Cl | – | 1.75 °C | 26.8% | 69 µM | 60% | 51.3 µM | 1.07 °C | 53.3 µM | 5.36 | -0.44 °C | 1.32 °C | Active | 1000 µM | 2.24 °C | Stable | 48.2 µM | 0.43 °C | 61.8 µM | – | – | log Ks (Calf thymus DNA [8]): 7.87; Activity [23]: Active
N#Cc1ccc2nc(-c3ccc(Oc4ccnc5cc(Cl)ccc45)cc3)[nH]c2c1 | – | – | – | > 100 µM | – | > 100 µM | – | > 100 µM | – | – | – | Active | – | – | Stable | > 100 µM | – | 93.1 µM | – | – | solubility [22]: 1000 µM (≈ 397 µg/mL)

Compounds with a lower GI50 (K562 [7]), results first:

Activity (Calf thymus DNA [3]) | ΔTm (Calf thymus DNA [4]) | Activity [6] | GI50 (K562 [7]) | Activity (Calf thymus DNA [9]) | GI50 (HeLa) | ΔTm (Calf thymus DNA [10]) | GI50 (Caco-2) | log Ks [12] | ΔTm [13] | ΔTm [14] | Activity (Calf thymus DNA [15]) | solubility [16] | ΔTm (Calf thymus DNA [18]) | Stability [19] | GI50 (Raji) | ΔTm [20] | SMILES | GI50 at 72 h [2] | Activity (K562 [5]) | Activity (K562 [17]) | other results
Active | 8.15 °C | 26% | 15.1 µM | 32.2% | > 100 µM | 4.31 °C | > 100 µM | 7.02 | 1.24 °C | 0.75 °C | Active | 1000 µM | 8.67 °C | Stable | 28.5 µM | – | CC(C)CNC(=N)c1ccc2nc(-c3ccc(OCCNc4ccnc5cc(Cl)ccc45)cc3)[nH]c2c1.Cl.Cl.Cl | 94.1 µM | Active | Active | Activity (K562 [1]): Active; log Ks (Calf thymus DNA [8]): 6.51; Activity [11]: Active
Active | 7.8 °C | 49.7% | 11.4 µM | 24.4% | > 100 µM | 3.71 °C | > 100 µM | 6.81 | 3.02 °C | 1.14 °C | Active | 1000 µM | 7.8 °C | Stable | 17.1 µM | 4.67 to 35.4 °C | Cl.Cl.Cl.N=C(NC1CCCC1)c1ccc2nc(-c3ccc(OCCNc4ccnc5cc(Cl)ccc45)cc3)[nH]c2c1 | 99.2 µM | – | Active | log Ks (Calf thymus DNA [8]): 6.29; Activity [11]: Active
Active | – | 37.7% | 8.6 µM | 21.6 to 26% | > 100 µM | 5.75 °C | 117 µM | 6.71 | 4.62 °C | 5.16 °C | Active | 1000 µM | – | Stable | 27.5 µM | 8.86 to 33.5 °C | Cl.Cl.Cl.Clc1ccc2c(NCCOc3ccc(-c4nc5ccc(C6=NCCN6)cc5[nH]4)cc3)ccnc2c1 | > 100 µM | – | Active | Activity (K562 [1]): Active; Activity [11]: Active
– | 1.97 °C | – | 16.9 µM | – | 52.3 µM | 1.91 °C | 71.9 µM | – | -0.71 °C | -0.8 °C | – | 1000 µM | 1.85 °C | Stable | 25.5 µM | -0.44 °C | CC(C)CNC(=N)c1ccc(Oc2ccnc3cc(Cl)ccc23)cc1.Cl.Cl.Cl | 30.3 µM | Active | Active | Activity (K562 [21]): Active
Active | 2.58 °C | – | 7.8 µM | – | 56.6 µM | 3.96 °C | 28.3 µM | – | – | – | Active | – | 2.6 °C | Stable | 5.2 µM | – | N#Cc1ccc2nc(-c3ccc(OCCNc4ccnc5cc(Cl)ccc45)cc3)[nH]c2c1 | 22.1 µM | – | – | solubility [22]: 1000 µM (≈ 440 µg/mL)
– | – | inactive | 7.2 µM | 26.2% | 84.4 µM | – | 95.3 µM | inactive | – | – | – | – | – | Stable | 6.2 µM | – | N#Cc1ccc(OCCNc2ccnc3cc(Cl)ccc23)cc1 | > 100 µM | Active | Active | Activity (K562 [21]): Active; solubility [22]: 1000 µM (≈ 324 µg/mL)

Source: ChEMBL document CHEMBL4130346, “New quinoline-arylamidine hybrids: Synthesis, DNA/RNA binding and antitumor activity” (Eur J Med Chem, 2017)
